This note sets out measurements from ChEMBL document CHEMBL1122889, “Amino acid derived latent isocyanates: irreversible inactivation of porcine pancreatic elastase and human leukocyte elastase” (J Med Chem, 1985).

Usually Ki stands for the equilibrium dissociation constant of an inhibitor or competing ligand from its target. As a reminder, the inhibition is the drop in the measured response relative to a control, in per cent. The low end stands for little suppression, the high end for strong suppression.

For experiment [1], the target named is T1, Pancreatic elastase (Sus scrofa) (UniProt P08419+P00772). Briefly: k3/k1 ratio of the compound. The format is protein assay. The procedure, abridged: (§1)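 PPE, 9.0 × 10⁻⁶ M, incubated with inhibitor in acetonitrile in 50 mM phosphate pH 6.5 at 25 °C, at inhibitor:enzyme ratios of 20–150. Aliquots taken over time were assayed with Boc-L-Ala-p-nitrophenyl ester: 30 s preincubation, then absorbance change over 2 min at 347.5 nm. Controls contained acetonitrile. Kobs came from ln(Et/E0) vs time, two runs per concentration. Ki and k3 came from the double-reciprocal replot, and k3/Ki was computed.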

The target of a further experiment is Pancreatic elastase (Sus scrofa, UniProt P08419+P00772). Briefly: Ki value was evaluated for the inhibition of porcine pancreatic elastase. The format is protein assay. The procedure, abridged: as §1
Experiment [2] has as its target T1, Pancreatic elastase (Sus scrofa). Briefly: k3 value was evaluated for the inhibition of porcine pancreatic Elastase. The format is protein assay. The procedure, abridged: as §1
In a further experiment the target is T2, Neutrophil elastase (Homo sapiens, UniProt P08246).
T2 sequence (P08246 whole entry): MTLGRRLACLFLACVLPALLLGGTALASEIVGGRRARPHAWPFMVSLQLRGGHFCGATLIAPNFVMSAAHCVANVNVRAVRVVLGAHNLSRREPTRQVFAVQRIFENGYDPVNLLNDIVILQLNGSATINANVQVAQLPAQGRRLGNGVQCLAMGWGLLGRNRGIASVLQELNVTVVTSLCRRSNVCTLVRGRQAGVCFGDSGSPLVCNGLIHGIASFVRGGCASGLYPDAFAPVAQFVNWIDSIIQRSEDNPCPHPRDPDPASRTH
Briefly: Ki value was evaluated for the inhibition of human leukocyte elastase. A digest of the protocol:
(§2)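 HLE, 1.6 × 10⁻⁷ M, in Tris-HCl buffer pH 8.0 at 25 °C. Inhibitor was dissolved in N-methylpyrrolidinone. Loss of activity was followed continuously with succinyl-L-trialanyl-p-nitroanilide at 410 nm as a pseudo-first-order reaction, and rate constants were found by the Tsou method. Ki and k3 were taken from the double-reciprocal replot 1/kobsd vs 1/[I].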

Experiment [3] deals with T3, Neutrophil elastase (Homo sapiens) (UniProt P08246).
T3 sequence (whole entry): T2 sequence (P08246 whole entry)
Briefly: k3 value was evaluated for the inhibition of human leukocyte elastase. A digest of the protocol: as §2

For experiment [4], the target named is T1, Pancreatic elastase (Sus scrofa). Briefly: k3 value was evaluated for the inhibition of porcine pancreatic elastase. The experiment is classed as protein assay. The procedure, abridged: as §1
Experiment [5] has the same target. Briefly: Percent inhibition against porcine pancreatic elastase. The format is protein assay. The settings on record: concentration not given here. A digest of the protocol: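 PPE, 4.50 × 10⁻⁶ M stock in phosphate buffer pH 6.5, was incubated at 25 °C for 20 min with inhibitor (2.50 × 10⁻³ M stock in acetonitrile). Remaining activity was assayed by adding Boc-L-alanyl-p-nitroanilide (2.22 × 10⁻² M stock).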

The target of experiment [6] is T3, Neutrophil elastase (Homo sapiens). Briefly: Percent inhibition against human leukocyte elastase. As to conditions: concentration not given here. The procedure, abridged:
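HLE, 1.53 × 10⁻⁴ M stock in Tris-HCl pH 7.5, was incubated with inhibitor for 20 min. Residual activity was assayed by adding succinyltrialanyl-p-nitroanilide (2.3 × 10⁻³ M stock in Tris buffer).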

As to `CCC(C)[C@H](NC(=O)n1ccnc1)C(=O)OC` (some centres undefined), the k3/k1 in experiment [1] was found to be 1 M⁻¹ s⁻¹. For the same compound, the Ki at Pancreatic elastase was determined as 1220 µM. In experiment [2], this compound displayed a k3 of 0.07 min⁻¹.
On Pancreatic elastase, `CCCCNC(=O)n1ccnc1C` displayed an inhibition constant (Ki) of 2410 µM. In experiment [2], this compound registered a k3 of 0.3 min⁻¹.
Consider `CCC[C@H](NC(=O)n1ccnc1)C(=O)OC`, for which the Ki at Neutrophil elastase was 320 µM; on Pancreatic elastase, 840 µM. For the same compound, the values for the k3 in experiment [3] and in experiment [2] were 9.6 min⁻¹ and 0.322 min⁻¹, respectively.
For `COC(=O)[C@H](CC(C)C)NC(=O)n1ccnc1`, the k3/k1 in experiment [1] amounted to 0.5 M⁻¹ s⁻¹. This compound also came in with a Ki at Pancreatic elastase of 1170 µM. The k3 in experiment [2] was 0.04 min⁻¹.
On Pancreatic elastase, `CCCCNC(=O)n1ccnc1CC` displayed a Ki of 470 µM. Also, the k3 in experiment [2] was found to be 0.12 min⁻¹.
Regarding `COC(=O)[C@@H](NC(=O)n1ccnc1)C(C)C`, the values for the k3 in experiment [4] and in experiment [3] were 0.183 min⁻¹ and 20.8 min⁻¹, respectively. Further, the figures for the Ki at Neutrophil elastase and on Pancreatic elastase were 1800 µM and 1110 µM, respectively.
`CCCCNC(=O)n1cnc(C)c1`: the Ki on Pancreatic elastase turned out to be 7230 µM. Also, in experiment [2], the k3 stood at 0.06 min⁻¹.
Take `CCCCC(NC(=O)n1ccnc1)C(=O)OC` (centres undefined): the Ki at Neutrophil elastase was 1000 µM; at Pancreatic elastase, 1940 µM. Also, the k3 worked out at 10 min⁻¹ in experiment [3] and 0.255 min⁻¹ in experiment [2].
The compound `CCCCNC(=O)n1ccnc1` returned a k3 in experiment [4] of 0.66 min⁻¹. At Pancreatic elastase, this compound registered a Ki of 1400 µM.
`CCCC(N=C=O)C(=O)OC` (centres undefined): the inhibition in experiment [5] was 98%; in experiment [6], 100%.
With `COC(=O)C(CCSC)N=C=O` (centres undefined), the values for the inhibition in experiment [5] and in experiment [6] were 27% and 100%, respectively.
The matching figures for `COC(=O)[C@H](CCSC)NC(=O)n1ccnc1`: 0% and 100%.
Compound `CCCCCCCc1nccn1C(=O)NCCCC` gave a Ki at Pancreatic elastase of 2410 µM. Also, the k3 in experiment [2] stood at 0.12 min⁻¹.
